Assay results as given in ChEMBL document CHEMBL4265871, “Novel alkylated azoles as potent antifungals” (Eur J Med Chem, 2017).
In brackets after ≈: the same amount, converted by molar mass.

How the values were obtained:
Pichia kudriavzevii = experiment: Antifungal activity against Candida krusei ATCC 6258 incubated for 48 hrs by modified CLSI M27-A3 protocol based method; assay type: functional; details: ATCC 6258, 48 h
Summary of the method: (§1)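 For C. albicans ATCC 10231, C. krusei ATCC 6258 and C. parapsilosis ATCC 22019, MIC-0 was read, meaning complete growth inhibition. For azole controls, MIC-2 (50% growth inhibition) was reported instead. Caspofungin and voriconazole were tested here; other controls came from earlier work.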

[1] = Hemolytic activity in mouse erythrocytes assessed as hemolysis level at 125 ug/ml incubated for 1 hr at 37 degC; assay type: ADME, cell-based, Erythrocyte; details: read-out: Activity
Summary of the method: (§2)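 Mouse erythrocytes incubated 1 h at 37 °C with test agents over 1.95 to 125 µg/mL. Percent lysis is read for each concentration.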

Nakaseomyces glabratus = experiment: Antifungal activity against Candida glabrata ATCC 2001 incubated for 48 hrs by modified CLSI M27-A3 protocol based method; assay type: functional; details: ATCC 2001, 48 h
Candida albicans [2] = experiment: Effect on sterol composition in Candida albicans ATCC 10231 assessed as lanosterol level at 0.125 ug/mL incubated for 10 mins by GC-MS analysis (reference value: 4.17%)
[3] = Hemolytic activity in mouse erythrocytes assessed as hemolysis level at 3.9 ug/ml incubated for 1 hr at 37 degC; assay type: ADME, cell-based, Erythrocyte; details: read-out: Activity; summary of the method: as §2
[4] = Hemolytic activity in mouse erythrocytes assessed as hemolysis level at 1.95 ug/ml incubated for 1 hr at 37 degC; assay type: ADME, cell-based, Erythrocyte; details: read-out: Activity; summary of the method: as §2
Candida albicans [5] = experiment: Effect on sterol composition in Candida albicans ATCC 64124 assessed as ergosterol level at 1.95 ug/mL incubated for 10 mins by LC-MS analysis (reference value: 54.72%)
Candida albicans [6] = experiment: Antifungal activity against ITC and FLC-susceptible Candida albicans ATCC MYA-2876 incubated for 48 hrs by modified CLSI M27-A3 protocol based method; assay type: functional; details: ATCC MYA-2876, 48 h
Summary of the method: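 Because these Candida strains show trailing growth, MIC-2 was read, meaning 50% growth inhibition. Caspofungin and voriconazole were tested here; other controls came from earlier work.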

[7] = Toxicity in human BEAS2B cells assessed as reduction in cell viability incubated for 24 hrs by resazurin dye based assay; details: BEAS-2B cells
Summary of the method: (§3)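 Toxicity tested in the nucleated lines A549 and BEAS-2B to give EC50 values. Selectivity index is EC50 against the mammalian line divided by the MIC against a given fungal strain.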

Candida albicans [8] = experiment: Effect on sterol composition in Candida albicans ATCC 64124 assessed as eburicol level at 1.95 ug/mL incubated for 10 mins by LC-MS analysis (reference value: 6.28%)
[9] = Hemolytic activity in mouse erythrocytes assessed as hemolysis level at 7.8 ug/ml incubated for 1 hr at 37 degC; assay type: ADME, cell-based, Erythrocyte; details: read-out: Activity; summary of the method: as §2
Candida albicans [10] = experiment: Antifungal activity against ITC and FLC-resistant Candida albicans ATCC MYA-90819 incubated for 48 hrs by modified CLSI M27-A3 protocol based method; assay type: functional; details: ATCC MYA-90819, 48 h
Candida parapsilosis = experiment: Antifungal activity against Candida parapsilosis ATCC 22019 incubated for 48 hrs by modified CLSI M27-A3 protocol based method; assay type: functional; details: Lodderomyces parapsilosis, ATCC 22019, 48 h; summary of the method: as §1
Candida albicans [11] = experiment: Effect on sterol composition in Candida albicans ATCC 10231 assessed as unknown sterol level at 0.125 ug/mL incubated for 10 mins by GC-MS analysis (reference value: 1.88 to 2.78%)
Candida albicans [12] = experiment: Effect on sterol composition in Candida albicans ATCC 64124 assessed as lanosterol level at 1.95 ug/mL incubated for 10 mins by LC-MS analysis (reference value: 29.38%)
in vitro = details: mouse, mouse erythrocytes
Candida albicans [13] = experiment: Effect on sterol composition in Candida albicans ATCC 64124 assessed as unknown sterol level at 1.95 ug/mL incubated for 10 mins by LC-MS analysis (reference value: 2.67 to 6.98%)
[14] = Hemolytic activity in mouse erythrocytes assessed as hemolysis level at 15.6 ug/ml incubated for 1 hr at 37 degC; assay type: ADME, cell-based, Erythrocyte; details: read-out: Activity; summary of the method: as §2
[15] = Hemolytic activity in mouse erythrocytes assessed as hemolysis level at 31.3 ug/ml incubated for 1 hr at 37 degC; assay type: ADME, cell-based, Erythrocyte; details: read-out: Activity; summary of the method: as §2
Candida albicans [16] = experiment: Effect on sterol composition in Candida albicans ATCC 10231 assessed as ergosterol level at 0.125 ug/mL incubated for 10 mins by GC-MS analysis (reference value: 91.15%)
Candida albicans [17] = experiment: Antifungal activity against Candida albicans ATCC 64124 incubated for 48 hrs by modified CLSI M27-A3 protocol based method; assay type: functional; details: ATCC 64124, 48 h
[18] = Toxicity in human A549 cells assessed as reduction in cell viability incubated for 24 hrs by resazurin dye based assay; summary of the method: as §3
Candida albicans [19] = experiment: Antifungal activity against ITC and FLC-susceptible Candida albicans ATCC MYA-2310 incubated for 48 hrs by modified CLSI M27-A3 protocol based method; assay type: functional; details: ATCC MYA-2310, 48 h

For `OC(Cn1cncn1)(Cn1cncn1)c1ccc(F)cc1F` [FLUCONAZOLE], which MIC50 (Pichia kudriavzevii) is on record?
The MIC50 was greater than 102 µM.

And the hemolysis at 1 h, 125 ug/ml [1]?
The hemolysis at 1 h, 125 ug/ml was 13.4%.

What about the MIC50 (Nakaseomyces glabratus) of the same compound?
The MIC50 was greater than 102 µM.

And the Activity (Candida albicans [2])?
Its Activity is 3.81%.

What about the hemolysis at 1 h, 3.9 ug/ml [3] of the same compound?
Its hemolysis at 1 h, 3.9 ug/ml is 0%.

What about the hemolysis at 1 h, 1.95 ug/ml [4] of the same compound?
The hemolysis at 1 h, 1.95 ug/ml was 0%.

What about the Activity (Candida albicans [5]) of the same compound?
The Activity was 48.03%.

And the MIC50 (Candida albicans [6])?
Its MIC50 is 50.9 µM (≈ 15.6 µg/mL).

What about the EC50 at 24 h [7] of the same compound?
Its EC50 at 24 h is greater than 62.5 µg/mL.

And the Activity (Candida albicans [8])?
Its Activity is 11.61%.

What about the hemolysis at 1 h, 7.8 ug/ml [9] of the same compound?
Its hemolysis at 1 h, 7.8 ug/ml is 0%.

What about the MIC50 (Candida albicans [10]) of the same compound?
The MIC50 was greater than 408 µM.

And the MIC50 (Candida parapsilosis)?
The MIC50 was 6.4 µM (≈ 1.96 µg/mL).

And the Activity (Candida albicans [11])?
The Activity was 1.12 - 1.25%.

What about the Activity (Candida albicans [12]) of the same compound?
Its Activity is 30.59%.

And the hemolysis at 1 h, 62.5 ug/ml (in vitro)?
The hemolysis at 1 h, 62.5 ug/ml was 2.7%.

And the Activity (Candida albicans [13])?
Its Activity is 0.02 - 9.75%.

What about the hemolysis at 1 h, 15.6 ug/ml [14] of the same compound?
The hemolysis at 1 h, 15.6 ug/ml was 0%.

What about the hemolysis at 1 h, 31.3 ug/ml [15] of the same compound?
The hemolysis at 1 h, 31.3 ug/ml was 7.5%.

What about the Activity (Candida albicans [16]) of the same compound?
The Activity was 93.79%.

What about the MIC50 (Candida albicans [17]) of the same compound?
The MIC50 was greater than 408 µM.

And the EC50 at 24 h [18]?
The EC50 at 24 h was greater than 62.5 µg/mL.

And the MIC50 (Candida albicans [19])?
The MIC50 was greater than 408 µM.
